Results reported in PMC9426946 (Biochimica et biophysica acta. Proteins and proteomics, 2022).

What was measured:
[1] = target: CTRB1 S242T (Homo sapiens, UniProt P17538, S242T/Y164H); experiment: Michaelis-Menten kinetics on p-nitroanilide peptide substrates; type: biochemical; details: 0.1 M Tris-HCl pH 8.0, 1 mM CaCl2, 0.05% Tween-20; for kcat, CTRB1 S242T / Km: average of two independent measurements; for Km: read-out: KM, CTRB1 S242T
How it was run: (§1)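 Suc- and H-Ala-Ala-Pro-Phe-pNA were used at 8–1050 µM, from DMSO stocks calibrated by complete chymotryptic hydrolysis. Reactions were started by adding enzyme to 1 or 5 nM final. p-Nitroaniline release was followed at 410 nm for 3–5 min (ε 8,800 M-1cm-1), with rates taken from linear portions. KM and Vmax came from hyperbolic fits, averaging two independent measurements. Human enzymes were recombinant Y164H forms, ecotin-titrated.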

[2] = target: CTRB1 (Homo sapiens, UniProt P17538, Y164H); experiment: as above; type: biochemical; details: for kcat/KM, CTRB1 / Km: 0.1 M Tris-HCl pH 8.0, 1 mM CaCl2, 0.05% Tween-20; for Km: read-out: KM, CTRB1, average of two independent measurements
CTRB1, sequence (P17538 19-263 Y164H): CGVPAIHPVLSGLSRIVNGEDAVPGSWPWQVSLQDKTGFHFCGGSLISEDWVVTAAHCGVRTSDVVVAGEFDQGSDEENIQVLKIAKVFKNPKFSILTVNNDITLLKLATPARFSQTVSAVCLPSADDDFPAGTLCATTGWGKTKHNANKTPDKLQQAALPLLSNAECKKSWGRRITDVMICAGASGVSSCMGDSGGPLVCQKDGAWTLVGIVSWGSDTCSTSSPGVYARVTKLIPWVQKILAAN
How it was run: as §1

[3] = target: bCTRA (Bos taurus, UniProt P00766); experiment: as above; type: biochemical, bovine; details: for kcat/KM, bCTRA / kcat, bCTRA / Km: 0.1 M Tris-HCl pH 8.0, 1 mM CaCl2, 0.05% Tween-20; for kcat, bCTRA / Km: average of two independent measurements; for Km: read-out: KM, bCTRA
How it was run: as §1

[4] = target: CTRB1 D236R (Homo sapiens, UniProt P17538, D236R/Y164H); experiment: as above; type: biochemical; details: for kcat/KM, CTRB1 D236R / kcat, CTRB1 D236R / Km: 0.1 M Tris-HCl pH 8.0, 1 mM CaCl2, 0.05% Tween-20; for kcat, CTRB1 D236R / Km: average of two independent measurements; for Km: read-out: KM, CTRB1 D236R
CTRB1 D236R, sequence (P17538 19-263 Y164H/D236R): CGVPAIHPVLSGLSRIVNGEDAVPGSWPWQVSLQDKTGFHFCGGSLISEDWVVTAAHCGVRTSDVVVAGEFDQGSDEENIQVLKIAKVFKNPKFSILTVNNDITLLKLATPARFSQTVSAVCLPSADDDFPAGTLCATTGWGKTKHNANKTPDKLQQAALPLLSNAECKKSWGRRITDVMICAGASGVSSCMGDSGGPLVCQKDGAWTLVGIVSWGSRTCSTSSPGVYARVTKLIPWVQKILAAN
How it was run: as §1

[5] = target: T1, CTRB2 (Homo sapiens, UniProt Q6GPI1, Y164H); experiment: as above; type: biochemical; details: for kcat/KM, CTRB2 / kcat, CTRB2 / Km: 0.1 M Tris-HCl pH 8.0, 1 mM CaCl2, 0.05% Tween-20; for kcat, CTRB2 / Km: average of two independent measurements; for Km: read-out: KM, CTRB2
T1 sequence (Q6GPI1 19-263 Y164H): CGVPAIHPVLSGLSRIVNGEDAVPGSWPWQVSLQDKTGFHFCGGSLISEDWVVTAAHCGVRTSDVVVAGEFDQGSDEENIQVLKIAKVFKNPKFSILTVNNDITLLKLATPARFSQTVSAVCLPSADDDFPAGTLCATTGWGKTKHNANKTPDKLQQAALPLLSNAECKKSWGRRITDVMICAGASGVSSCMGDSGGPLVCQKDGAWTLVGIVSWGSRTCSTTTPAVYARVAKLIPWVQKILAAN
How it was run: as §1

[6] = target: chymotrypsin B1 (Homo sapiens) (UniProt P17538); details: cited from earlier work
chymotrypsin B1 (Homo sapiens), sequence (P17538 34-164, chain 2 of 2): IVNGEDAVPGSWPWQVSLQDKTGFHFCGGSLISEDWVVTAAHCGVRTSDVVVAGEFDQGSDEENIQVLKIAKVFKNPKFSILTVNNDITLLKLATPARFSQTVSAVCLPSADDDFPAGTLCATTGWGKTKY
chymotrypsin B1 (Homo sapiens), sequence (P17538 167-263, chain 3 of 2): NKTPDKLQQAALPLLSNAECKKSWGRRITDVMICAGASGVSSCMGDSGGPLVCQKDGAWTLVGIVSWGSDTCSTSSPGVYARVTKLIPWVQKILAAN

[7] = target: human CTRB2; details: read-out: KD on human CTRB2; prior observations; cited from earlier work
[8] = target: T1, CTRB2; experiment: Casein digestion by chymotrypsins; type: biochemical; details: 0.2 mg/mL β-casein, 5 nM enzyme, 0.1 M Tris-HCl pH 8.0, 1 mM CaCl2, 37°C; SDS-PAGE densitometry, two experiments
[9] = relative to Suc-Ala-Ala-Pro-Phe-p-nitroanilide

CTRB1 S242T, sequence (P17538 19-263 Y164H/S242T): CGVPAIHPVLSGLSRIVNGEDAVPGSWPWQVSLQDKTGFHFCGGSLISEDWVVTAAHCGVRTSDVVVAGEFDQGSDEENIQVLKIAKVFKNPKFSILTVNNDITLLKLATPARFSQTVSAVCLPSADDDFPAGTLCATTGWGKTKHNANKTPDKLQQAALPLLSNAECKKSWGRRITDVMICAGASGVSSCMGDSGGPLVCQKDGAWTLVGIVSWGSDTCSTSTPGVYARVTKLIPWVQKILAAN

Molecule: Suc-Ala-Ala-Pro-Phe-p-nitroanilide [Suc-AAPF-pNA]
- kcat/KM, CTRB1 S242T [1]: 180000 M⁻¹ s⁻¹
- kcat, CTRB1 S242T [1]: 38.4 s⁻¹
- Km [1]: 220 µM
- kcat/KM, CTRB1 [2]: 160000 M⁻¹ s⁻¹
- Km [2]: 219 µM
- kcat/KM, bCTRA [3]: 790000 M⁻¹ s⁻¹
- kcat, bCTRA [3]: 36.9 s⁻¹
- kcat/KM of bCTRA relative to CTRB1 ([3]; more efficient than CTRB1): 5 fold
- Km [3]: 46.6 µM
- kcat/KM, CTRB1 D236R [4]: 2e+06 M⁻¹ s⁻¹
- kcat, CTRB1 D236R [4]: 36.0 s⁻¹
- kcat/KM of CTRB1 D236R relative to CTRB1 ([4]; more efficient than CTRB1): 12.5 fold
- Km [4]: 17.9 µM
- kcat/KM, CTRB2 [5]: 1.3e+06 M⁻¹ s⁻¹
- kcat, CTRB2 [5]: 26.1 s⁻¹
- kcat/KM of CTRB2 relative to CTRB1 ([5]; more efficient than CTRB1): 8.1 fold
- Km [5]: 20.4 µM

Molecule: SGPI-2 (from UniProt O46162)
- Kd [6]: 1.1 nM

Molecule: H-Ala-Ala-Pro-Phe-p-nitroanilide [H-AAPF-pNA]
- kcat/KM, CTRB1 S242T [1]: 39000 M⁻¹ s⁻¹
- kcat, CTRB1 S242T [1]: 21.3 s⁻¹
- Km [1]: 550 µM
- kcat/KM, CTRB1 [2]: 40000 M⁻¹ s⁻¹
- Km [2]: 575 µM
- reduction in kcat/KM on removal of the Suc group, CTRB1 [2, 9]: 4 fold
- kcat/KM, bCTRA [3]: 55000 M⁻¹ s⁻¹
- kcat, bCTRA [3]: 20.3 s⁻¹
- Km [3]: 371 µM
- kcat/KM, CTRB1 D236R [4]: 45000 M⁻¹ s⁻¹
- kcat, CTRB1 D236R [4]: 9.64 s⁻¹
- Km [4]: 214 µM
- kcat/KM, CTRB2 [5]: 36000 M⁻¹ s⁻¹
- kcat, CTRB2 [5]: 10.9 s⁻¹
- Km [5]: 304 µM
- reduction in kcat/KM on removal of the Suc group, CTRB2 [5, 9]: 36 fold

Molecule: Schistocerca gregaria proteinase inhibitor 2 [wild-type SGPI-2]
- Kd [7]: 0.16 nM

B1: β-casein: bovine β-casein, protein substrate (protein, UniProt P02666 16-224, looked up)
Beta-casein: RELEELNVPGEIVESLSSSEESITRINKKIEKFQSEEQQQTEDELQDKIHPFAQTQSLVYPFPGPIPNSLPQNIPPLTQTPVVVPPFLQPEVMGVSKVKEAMAPKHKEMPFPKYPVEPFTESQSLTLTDVENLHLPLPLLQSWMHQPHQPLPPTVMFPPQSVLSLSQSKVLPVPQKAVPYPQRDMPIQAFLLYQEPVLGPVRGPFPIIV
- digestion activity of CTRB2 relative to CTRB1 [8]: 2.3 fold
